Reference: ChEMBL document CHEMBL3286365, “Neoflavonoids as potential osteogenic agents from Dalbergia sissoo heartwood” (Bioorg Med Chem Lett, 2014)
The source made the active and inactive calls. The calls are words filed in the database; no cut-off is given here.

Key:
Type in all cases: functional, cell-based
Calvarial osteoblast [1] = experiment: Increase in osteocalcin gene expression in rat calvarial osteoblast cells by qPCR analysis
Calvarial osteoblast [2] = experiment: Osteogenic activity in rat calvarial osteoblast cells assessed as induction of cell differentiation by measuring alkaline phosphatase activity using pNPP as substrate by calorimetric analysis; details: for EC50: Rattus norvegicus, Calvarial osteoblast
Procedure, shortened: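 Primary rat calvarial osteoblasts, trypsinized at about 80% confluence, seeded at 2×10³ cells/well. Treated with compound (100µM, 1µM, 10nM, 100pM, 1pM) or vehicle for 48 h in α-MEM with 10% FBS, 10mM β-glycerophosphate, 50µg/ml ascorbic acid and 1% penicillin/streptomycin. Total ALP measured with p-nitrophenylphosphate substrate, absorbance at 405 nm. Mean±S.D. of three independent experiments.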

Calvarial osteoblast [3] = experiment: Increase in BMP-2 gene expression in rat calvarial osteoblast cells by qPCR analysis
Calvarial osteoblast [4] = experiment: Increase in collagen 1 gene expression in rat calvarial osteoblast cells by qPCR analysis
Calvarial osteoblast [5] = experiment: Increase in RunX2 gene expression in rat calvarial osteoblast cells by qPCR analysis
Calvarial osteoblast [6] = experiment: Osteogenic activity in rat calvarial osteoblast cells assessed as induction of mineralization by Alizarin red-S staining
Procedure, shortened: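 Calvarial osteoblasts trypsinized at 80% confluence and plated at 2.5×10⁴ cells/well. Treated with compound in differentiation medium (ascorbic acid 50µg/ml, β-glycerophosphate 10mM), with medium changed every alternate day for up to 21 days. Fixed in 4% paraformaldehyde for 15 min, stained 30 min with 40mM Alizarin Red-S (pH 4.5). Dye extracted with 10% acetic acid, heated at 85°C, neutralized with ammonium hydroxide, OD read at 405 nm.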

Compound | EC50 (Calvarial osteoblast [2]) | Activity (Calvarial osteoblast [1]) | concentration of maximal effect (Calvarial osteoblast [2]) | Activity (Calvarial osteoblast [3]) | Activity (Calvarial osteoblast [4]) | Activity (Calvarial osteoblast [5]) | Activity (Calvarial osteoblast [6])
COC1=CC(=O)c2cc(-c3ccccc3)c3cc(O)c(OC)cc3c2C1=O [LATINONE] | – | Active | 1000 nM | Active | Active | Active | –
C=CC(c1ccccc1)c1cc(O)c(OC)cc1OC (stereo unspecified) [DALBERGIPHENOL] | – | Active | 10 nM | Active | Active | Active | Active
COc1cc2oc(=O)cc(-c3ccccc3)c2cc1OC | – | Active | 1000 nM | Active | Active | Active | Active

The next lines start with results.

EC50 (Calvarial osteoblast [2]) | Compound | Activity (Calvarial osteoblast [1]) | concentration of maximal effect (Calvarial osteoblast [2]) | Activity (Calvarial osteoblast [3]) | Activity (Calvarial osteoblast [4]) | Activity (Calvarial osteoblast [5]) | Activity (Calvarial osteoblast [6])
1700 nM | COc1cc2c(cc1O)C(c1ccccc1)=CCO2 | Active | 10 nM | Active | Active | Active | –
6.46 nM | COc1cc(OC)c(/C(=C/C=O)c2ccccc2)cc1O | Active | 0.1 nM | Active | Active | Active | Active
1.01 nM | COc1cc2oc(=O)cc(-c3ccccc3)c2cc1O [DALBERGIN] | Active | 0.001 nM | Active | Active | Active | –
